# Source: article PMC5515376 (Nature, 2016)
# Read-outs that look alike come from different tables or passages of the source.
# How the values were obtained:
# Solubility assay in PBS = format: physicochemical; settings: for PBS solubility: PBS pH 7.4 with 1% DMSO
# Summary of the method: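 Compound was prepared at 100 µM in triplicate, both in 100% DMSO and in PBS pH 7.4 with 1% DMSO. Samples were shaken at 750 r.p.m. for 18 h at room temperature. Analysis was by UPLC–MS with single-ion detection. PBS response was fitted to a two-point calibration built from the DMSO samples.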
# [1] = test system: P. falciparum 3D7 stage IV–V gametocytes; assay: In vitro transmission-blocking assay; format: cell-based, Plasmodium falciparum
# Summary of the method: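 3D7 cultures were treated 3 days with 50 mM N-acetyl-D-glucosamine to remove asexual parasites. Stage IV–V gametocytes were then isolated on a discontinuous Percoll gradient. Gametocytes (1.0 × 10^5 per well) were incubated with compound for 72 h. Viability was measured by CellTiter-Glo luminescence.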
# P. falciparum NITD609^R = assay: Blood-stage growth inhibition, P. falciparum NITD609^R strain; format: cell-based, Plasmodium falciparum
# Summary of the method: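 Asexual blood-stage parasites were cultured to 3–8% parasitaemia, counted on Giemsa smears, and diluted in medium to 2.0% parasitaemia and 2.0% haematocrit. This suspension was added to compound dispensed from DMSO, giving a final 1% parasitaemia and 1% haematocrit, with mefloquine as control. Plates were incubated for 72 h at 37 °C. Growth was read by SYBR Green I fluorescence in Tris/EDTA/saponin/Triton X-100 lysis buffer.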
# [2] = test system: Mammalian cells (HepG2, A549, and HEK293); assay: Mammalian cell cytotoxicity; format: cell-based; settings: initial characterization
# Summary of the method: (§1)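 HepG2, A549 or HEK293 cells were grown in DMEM with 10% FBS and 1% antibiotic–antimycotic and tested mycoplasma-free. Cells (1 × 10^6) were seeded one day before treatment. They were exposed to ascending compound doses for 72 h, and viability was read by CellTiter-Glo.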
# [3] = test system: parasite cytosolic Na^+ concentration; assay: Parasite cytosolic Na+ concentration measurement; format: cell-based, Plasmodium falciparum; settings: after treatment
# P. falciparum Dd2 = assay: In vitro P. falciparum blood-stage growth inhibition assay; format: cell-based, Plasmodium falciparum
# hERG channel = hERG channel (Homo sapiens, UniProt Q12809); assay: hERG channel inhibition assay; format: cell-based; settings: read-out: hERG IC50; IKr
# Summary of the method: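 hERG current was measured in hERG-expressing cell lines by automated patch clamp (QPatch-HTX).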
# [4] = Metabolic stability assay, mouse liver microsomes; format: in vitro ADME
# Summary of the method: (§2)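 Liver microsomes (0.2 mg ml−1) were incubated with compound (0.5 and 5 µM) plus NADPH for 0, 10 and 90 min. Human microsomes or mouse CD-1 microsomes were used, as named in each line. Compound depletion was measured by LC–MS/MS and used to estimate Km, Vmax and half-life.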
# [5] = Metabolic stability assay, human liver microsomes; format: in vitro ADME
# Summary of the method: as §2
# HepG2 cell line = assay: Mammalian cell cytotoxicity assay; format: cell-based, human; settings: for Cytotoxicity: HepG2 cell line; for CC50: read-out: HepG2 CC50, 72 h
# Summary of the method: as §1
# [6] = Mouse pharmacokinetics assay; format: in vivo; settings: CD-1 mice; for AUC0-t: t = 24 h
# Summary of the method: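 Female CD-1 mice received single intravenous and oral doses. Parameters were estimated by non-compartmental analysis.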
# [7] = test system: P. berghei (ANKA GFP-luc) blood-stage parasites; assay: In vivo P. berghei blood-stage assay; design: species or system Plasmodium berghei; settings: CD-1 mice; single 100 mg kg^−1 dose; parasites re-emerge very quickly
# [8] = test system: P. falciparum (NF54) gametocytes; assay: In vitro transmission-blocking imaging assay; format: cell-based, Plasmodium falciparum
# Summary of the method: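 Highly synchronous NF54 pf-LUC-GFP gametocytes were induced from a single asexual cycle. They were exposed to 16 compound doses, with final controls of 0.4% DMSO and 5 µM puromycin, for 72 h at 37 °C under 5% CO2/5% O2/90% N2 and 60% humidity. MitoTracker Red CM-H2XRos was then added overnight, and plates were imaged after ≥1 h at room temperature. IC50 came from a 4-parameter variable-slope fit.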
# [9] = test system: P. berghei (ANKA) liver stage; assay: In vitro P. berghei liver-stage assay; format: cell-based, Plasmodium berghei; settings: P. berghei (ANKA), Liver stage
# Summary of the method: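 HepG2 cells (~17,500 per well, in duplicate) were cultured 18–24 h, then the medium was exchanged and compound added. After 1 h, 4,000 P. berghei ANKA GFP–luc sporozoites per well were added, freshly dissected from A. stephensi mosquitoes. Plates were spun 10 min at 1,000 r.p.m. and incubated 48 h at 37 °C. Parasite load was read by Bright-Glo luminescence.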
# [10] = Plasma protein binding assay; format: in vitro ADME
# Summary of the method: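 Binding was measured by equilibrium dialysis in a RED device. Compound at 5 µM, in duplicate, was placed in mouse plasma (0.95% acetonitrile, 0.05% DMSO) against PBS pH 7.4. Incubation was 5 h at 37 °C with 350 r.p.m. orbital shaking. Both sides were analysed by UPLC–MS with single-ion detection.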
# [11] = test system: P. falciparum (NF54) liver stage; assay: In vitro P. falciparum liver-stage assay; format: cell-based, Plasmodium falciparum
# [12] = test system: P. falciparum (NF54) male and female stage-V gametocytes; assay: Dual gamete formation assay; format: cell-based, Plasmodium falciparum
# [13] = read-out: PfDd2 EC50, asexual blood-stage parasites (Dd2), SAR table
# [14] = P. falciparum (Dd2), Blood stage
# [15] = read-out: Pf, Dd2 EC50, blood stage
# [16] = printed in the IV (3) column, PO (10) vs IV (3) mg/kg
# hERG channel, sequence (Q12809 whole entry): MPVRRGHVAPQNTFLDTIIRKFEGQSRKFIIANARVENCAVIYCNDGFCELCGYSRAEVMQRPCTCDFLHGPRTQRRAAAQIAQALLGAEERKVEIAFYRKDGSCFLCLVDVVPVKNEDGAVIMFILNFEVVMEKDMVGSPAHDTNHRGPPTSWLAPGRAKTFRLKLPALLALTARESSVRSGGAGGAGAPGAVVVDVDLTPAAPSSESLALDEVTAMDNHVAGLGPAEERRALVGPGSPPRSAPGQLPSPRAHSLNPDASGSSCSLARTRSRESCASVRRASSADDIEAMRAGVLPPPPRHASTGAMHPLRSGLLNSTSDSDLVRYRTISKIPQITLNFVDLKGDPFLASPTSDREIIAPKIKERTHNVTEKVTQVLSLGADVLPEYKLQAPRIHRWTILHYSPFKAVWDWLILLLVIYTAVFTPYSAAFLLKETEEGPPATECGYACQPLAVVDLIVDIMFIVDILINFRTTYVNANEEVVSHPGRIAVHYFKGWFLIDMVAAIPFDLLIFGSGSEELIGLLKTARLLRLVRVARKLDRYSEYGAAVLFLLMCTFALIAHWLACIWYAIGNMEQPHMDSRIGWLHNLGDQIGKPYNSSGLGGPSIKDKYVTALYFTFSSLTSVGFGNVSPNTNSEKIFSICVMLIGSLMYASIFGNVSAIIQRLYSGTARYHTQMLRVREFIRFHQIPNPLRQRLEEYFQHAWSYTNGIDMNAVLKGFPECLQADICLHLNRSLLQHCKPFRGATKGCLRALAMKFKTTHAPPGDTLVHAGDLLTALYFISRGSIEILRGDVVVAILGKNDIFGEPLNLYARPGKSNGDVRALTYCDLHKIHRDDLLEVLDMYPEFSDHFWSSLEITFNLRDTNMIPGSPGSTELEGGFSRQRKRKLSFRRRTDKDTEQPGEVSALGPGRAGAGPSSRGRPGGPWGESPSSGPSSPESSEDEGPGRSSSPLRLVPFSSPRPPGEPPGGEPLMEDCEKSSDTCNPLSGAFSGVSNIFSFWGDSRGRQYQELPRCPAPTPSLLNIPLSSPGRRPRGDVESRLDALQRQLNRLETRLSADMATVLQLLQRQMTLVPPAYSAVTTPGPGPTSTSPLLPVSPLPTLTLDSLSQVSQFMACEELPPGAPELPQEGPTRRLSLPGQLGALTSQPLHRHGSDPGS
smiles,measurement,setting,value
COc1ccc(-c2ccccc2[C@H]2[C@@H](C#N)N(C(=O)C3CCCC3)[C@H]2CO)cc1 [BRD0026],Solubility (in words),Solubility assay in PBS; initial characterization,good solubility
same,EC50,"[1]; read-out: EC50, late-sexual blood stages, in vitro",1.98 µM
same,Potency against Pf NITD609^R,P. falciparum NITD609^R; relative to Dd2,selectively reduced potency
same,EC50,P. falciparum NITD609^R; strain carrying a point mutation in P. falciparum ATPase4,1.77 µM
same,Cytotoxicity (in words),[2],low cytotoxicity
same,Parasite cytosolic Na^+ concentration,[3],rapid increase
same,EC50,"P. falciparum Dd2; read-out: EC50, asexual blood stages, in vitro",0.346 µM
COc1ccc(NC(=O)N2CCCCN3[C@H](CN(C)C(C)C)[C@H](c4ccc(C#Cc5ccccc5)cc4)[C@@H]3C2)cc1 [BRD4716],EC50,P. falciparum Dd2; [13],0.024 µM
COc1ccc(NC(=O)N2CCCCN3[C@H](COCCC(=O)O)[C@H](c4ccc(C#Cc5ccccc5)cc4)[C@@H]3C2)cc1 [BRD3316],PBS solubility,Solubility assay in PBS,91 µM
same,IC50,hERG channel,> 10 µM
same,Mouse Clint,[4],38 µL/min/mg
same,Human Clint,[5],34 µL/min/mg
same,EC50,P. falciparum Dd2; [14],0.019 µM
same,EC50,P. falciparum Dd2; [15],0.023 µM
same,EC50,P. falciparum Dd2; [13],0.022 µM
same,Cytotoxicity,HepG2 cell line,no significant cytotoxicity
same,CC50,HepG2 cell line,> 50 µM
same,AUC0-inf,[6]; IV (3.2) mg/kg,13.2 µM·h
same,CL,[6]; IV (3.2) mg/kg,7.1 mL/min/kg
same,MRT0-inf,[6]; IV (3.2) mg/kg,3.3 h
same,T1/2,[6]; IV (3.2) mg/kg,2.3 h
same,Vss,[6]; IV (3.2) mg/kg,1.4 L/kg
same,AUC0-inf,[6]; PO (13) mg/kg,33.5 µM·h
same,Cmax,[6]; PO (13) mg/kg,6800 nM
same,F,[6]; PO (13) mg/kg,63%
same,MRT0-inf,[6]; PO (13) mg/kg,3.9 h
same,T1/2,[6]; PO (13) mg/kg,2.4 h
same,Tmax,[6]; PO (13) mg/kg,1 h
same,AUC0-t,[6]; PO (13) mg/kg,33.5 ^¶ µM*hr
COc1ccc(NC(=O)N2CCCCN3[C@H](CN4CCN(C)CC4)[C@H](c4ccc(C#Cc5ccccc5)cc4)[C@@H]3C2)cc1 [BRD6479],EC50,P. falciparum Dd2; [13],0.158 µM
COc1ccc(NC(=O)N2CCCCCN3[C@H](CO)[C@H](c4ccc(C#Cc5ccccc5)cc4)[C@@H]3C2)cc1 [BRD0185],EC50,P. falciparum Dd2; [13],0.087 µM
COc1ccc(NC(=O)N2CCCCN3[C@H](CO)[C@H](c4ccc(C#Cc5ccccc5)cc4)[C@]3(CO)C2)cc1 [BRD2936],EC50,P. falciparum Dd2; [13],1.87 µM
"C[C@H]1[C@H](OC(=O)CCC(=O)O)O[C@@H]2O[C@@]3(C)CC[C@H]4[C@H](C)CC[C@@H]1[C@@]24OO3 [artesunate, reference compound]",Effect on parasites,[7],rapid suppression of parasites
same,Parasite cytosolic Na^+ concentration,[3],constant
OC(c1cc(C(F)(F)F)nc2c(C(F)(F)F)cccc12)C1CCCCN1 (centres unmarked) [mefloquine],Parasite cytosolic Na^+ concentration,[3],constant
"O=C1C(O)=C([C@H]2CC[C@H](c3ccc(Cl)cc3)CC2)C(=O)c2ccccc21 [atovaquone, reference compound]",EC90,"P. falciparum Dd2; Plasmodium falciparum, DD2",0.002 µM
COc1ccc(NC(=O)N2CCCN3[C@H](CO)[C@H](c4ccc(C#Cc5ccccc5)cc4)[C@@H]3C2)cc1 [BRD9599],EC50,P. falciparum Dd2; [13],0.85 µM
COc1ccc(NC(=O)N2CCCCN3[C@H](CO)[C@H](c4ccc(C#Cc5ccccc5C#N)cc4)[C@@H]3C2)cc1 [BRC4873],EC50,P. falciparum Dd2; [13],0.261 µM
COc1ccc(NC(=O)N2CCCCN3[C@H](CO)[C@H](c4ccc(C#CC5CC5)cc4)[C@@H]3C2)cc1 [BRD5774],EC50,P. falciparum Dd2; [13],12.2 µM
COc1ccc(NC(=O)N2CCCCN3[C@H](CO)[C@H](c4ccc(C#Cc5ccccc5)cc4)[C@@H]3C2)cc1 [BRD3444],PBS solubility,Solubility assay in PBS,< 1 µM
same,IC50,hERG channel,5.2 µM
same,EC50,"[8]; read-out: EC50, early (E, stages I–III) gametocytes",0.282 µM
same,EC50,"[8]; read-out: EC50, late (L, stages IV–V) gametocytes",1.44 µM
same,EC50,"[1]; P. falciparum (3D7), Gametocyte (IV-V)",0.663 µM
same,Mouse Clint,[4],248 µL/min/mg
same,Human Clint,[5],142 µL/min/mg
same,EC50,[9],0.14 µM
same,Mouse Plasma protein binding,[10],99.9%
same,EC50,[11],1.31 µM
same,EC50,P. falciparum Dd2; [14],0.009 µM
same,EC50,P. falciparum Dd2; [15],0.009 µM
same,EC50,P. falciparum Dd2; [13],0.011 µM
same,"Potency across P. falciparum Dd2, PfscDHODH and Pf NITD609^R",P. falciparum Dd2; three P. falciparum strains,equipotent
same,Cytotoxicity,HepG2 cell line,no significant cytotoxicity
same,CC50,HepG2 cell line,> 50 µM
same,AUC0-inf,[6]; IV (3) mg/kg,1.4 µM·h
same,CL,[6]; IV (3) mg/kg,72 mL/min/kg
same,MRT0-inf,[6]; IV (3) mg/kg,2.8 h
same,T1/2,[6]; IV (3) mg/kg,3.7 h
same,Vss,[6]; IV (3) mg/kg,12 L/kg
same,AUC0-t,[6]; IV (3) mg/kg,1.2 ^¶ µM*hr
same,AUC0-inf,[6]; PO (10) mg/kg,4 µM·h
same,Cmax,[6]; PO (10) mg/kg,600 nM
same,T1/2,[6]; PO (10) mg/kg,3.2 h
same,Tmax,[6]; PO (10) mg/kg,0.5 h
same,AUC0-t,[6]; PO (10) mg/kg,4 ^¶ µM*hr
same,F,[6]; [16],86%
same,EC50,"[12]; read-out: EC50, gamete formation, female (F)",0.804 µM
same,EC50,"[12]; read-out: EC50, gamete formation, male",~1 µM
COc1ccc(NC(=O)N2CCCCN3[C@H](CN)[C@H](c4ccc(C#Cc5ccccc5)cc4)[C@@H]3C2)cc1 [BRD1095],PBS solubility,Solubility assay in PBS,25 µM
same,IC50,hERG channel,5.1 µM
same,Mouse Clint,[4],< 20 µL/min/mg
same,Human Clint,[5],< 20 µL/min/mg
same,Mouse Plasma protein binding,[10],99.3%
same,EC99.9,P. falciparum Dd2; P. falciparum Dd2,60 nM
same,EC50,P. falciparum Dd2; [15],0.01 µM
same,EC50,P. falciparum Dd2; [13],0.01 µM
same,CC50,HepG2 cell line,15.6 µM
same,AUC0-inf,[6]; IV (3) mg/kg,14.9 µM·h
same,CL,[6]; IV (3) mg/kg,6.7 mL/min/kg
same,MRT0-inf,[6]; IV (3) mg/kg,39.2 h
same,Vss,[6]; IV (3) mg/kg,16 L/kg
same,AUC0-t,[6]; IV (3) mg/kg,7 ^¶ µM*hr
same,Cmax,[6]; PO (10) mg/kg,600 nM
same,T1/2,[6]; PO (10) mg/kg,28.8 h
same,Tmax,[6]; PO (10) mg/kg,4 h
same,AUC0-t,[6]; PO (10) mg/kg,11.7 ^¶ µM*hr
same,F,[6]; [16],50%
COc1ccc(NC(=O)N2CCCCN3[C@H](CN4CCC4)[C@H](c4ccc(C#Cc5ccccc5)cc4)[C@@H]3C2)cc1 [BRD8493],EC50,P. falciparum Dd2; [13],0.116 µM
